Arbovirus inh: antivirals against arbovirus infection, primary screen, cell-based, full library, 10K replicate subset; arbovirus infection cell-based antiviral screen; inhibition, % at 10 µM; 200,000 tested, 0.37% active; in the data active = inhibition above about 30%
RBBP9 inh: human RBBP9 inhibitors, primary screen, biochemical, fluorescence polarization, FP-Rh probe, HTS; 220,000 tested, 0.2% active; recombinant RBBP9; Serine hydrolase RBBP9 (Homo sapiens), O75884; inhibition, % at 7.94 µM;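 active = inhibition above the campaign mean of all tested compounds plus 3 SD, cut at about 14% in these data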;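 also: plate controls were DMSO wells with RBBP9 for no effect and wells lacking RBBP9 protein for full effect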
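system = RBBP9 protein | input = RBBP9 at 2.5 µM in dispensed solution, before mixing | measured by = fluorescence polarization (mP), excitation 525 nm, emission 598 nm | incubation = enzyme-compound preincubation 30 min, then probe labeling 45 min, 25 °C | buffer or medium = Tris-NaCl-Pluronic buffer, pH 8.0 | compound = single dose 7.94 µM | also added = FP-Rh probe, 375 nM dispensing solution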
Redox H2O2 prof: compounds producing H2O2 with reducing agent – biochemical, NIH compound library profiling, artefact control for MLSCN library redox annotation, primary screen; DTT-dependent redox cycling H2O2, phenol red/HRP absorbance; 100% = 100 µM peroxide control, 0% = buffer; activation, % at 10 µM; 200,000 tested, 0.03% active; AID 878, 2007;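 active = activation of at least 50% relative to the plate's high and low controls in the primary single-dose screen; inactive = activation below 50%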;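 also: compound incubated with DTT at 0.8 mM final as the reducing agent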
PKD1 inh: inhibitors of human PKD1 kinase, biochemical, fluorescence polarization | Serine/threonine-protein kinase D1 (Homo sapiens), Q15139 | 200,000 tested, 0.056% active | inhibition, % (concentration not given with the values) | PKD1 kinase fluorescence polarization assay; in the data active = inhibition above about 50%
p97 ATPase inh: inhibitors of human p97 ATPase, primary screen, biochemical | 220,000 tested, 0.42% active | AID 1481, 2009 | inhibition, % at 8 µM | recombinant p97 ATPase, Kinase-Glo ATP luminescence, 3 h; in the data active = inhibition above about 15%;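 also: 0% = DMSO vehicle and 100% = wells lacking enzyme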
Target sequence (P55072 whole entry, looked up): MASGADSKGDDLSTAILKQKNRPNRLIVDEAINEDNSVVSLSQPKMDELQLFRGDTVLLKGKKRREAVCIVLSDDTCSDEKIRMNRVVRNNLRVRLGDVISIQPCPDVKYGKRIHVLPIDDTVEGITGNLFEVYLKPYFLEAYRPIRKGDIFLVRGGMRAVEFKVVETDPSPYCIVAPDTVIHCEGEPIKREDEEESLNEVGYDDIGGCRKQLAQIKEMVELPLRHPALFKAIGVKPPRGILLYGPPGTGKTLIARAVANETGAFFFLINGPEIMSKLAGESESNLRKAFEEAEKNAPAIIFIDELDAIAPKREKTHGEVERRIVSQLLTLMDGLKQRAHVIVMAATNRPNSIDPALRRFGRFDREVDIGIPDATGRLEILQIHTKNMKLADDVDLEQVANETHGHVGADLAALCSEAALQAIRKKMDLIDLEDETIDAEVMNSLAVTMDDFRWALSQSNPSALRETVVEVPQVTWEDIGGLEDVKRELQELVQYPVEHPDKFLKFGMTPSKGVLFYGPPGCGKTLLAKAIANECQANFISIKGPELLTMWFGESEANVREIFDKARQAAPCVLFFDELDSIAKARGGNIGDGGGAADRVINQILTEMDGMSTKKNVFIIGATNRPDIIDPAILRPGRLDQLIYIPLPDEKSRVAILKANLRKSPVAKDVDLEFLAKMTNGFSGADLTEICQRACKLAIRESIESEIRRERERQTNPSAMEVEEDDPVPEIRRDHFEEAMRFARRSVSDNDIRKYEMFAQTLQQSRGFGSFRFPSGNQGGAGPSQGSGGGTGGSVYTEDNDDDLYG
Wee1 stabilizer: Wee1 degradation inhibitors, primary screen, cell-based, HeLa, Wee1K328M-luciferase, luminescence; Wee1-like protein kinase (Homo sapiens), P30291; HeLa Luc-Wee1K328M stability; 100% = proteasome inhibitor MG132 effect; reporter increase, % at 5 µM; 220,000 tested, 1.2% active;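 active = activation above the mean of all tested compounds plus 3 SD, set per screening run, cut at about 8.8% in these data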;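 also: cells exposed to compound for 20 h before luminescence read; 0% = DMSO alone and 100% = MG132 at 30 µM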
FP interf 140K: fluorescence polarization interference in PKD1 assay, artefact control for PKD1 inhibitor project, biochemical, 140K library; shares compounds with PKD1 inh; PKD1 FP assay interference counter-screen; inhibition, % at 10 µM; 85 tested, under 10 active; AID 1315, 2008; call rule not given here
DTT redox conf: generates H2O2 by DTT-dependent redox cycling, confirmed in dose response; shares compounds with Redox H2O2 prof; phenol red-HRP absorbance; EC50, µM; 60 tested, 40% active; AID 1234;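 active = EC50 under a set limit for hydrogen peroxide production with the reducing agent DTT present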
p97 inh conf: p97 ATPase inhibitors, retest, confirmation, biochemical | shares compounds with p97 ATPase inh | recombinant p97 ATPase, Kinase-Glo ATP luminescence | inhibition, % at 8 µM | 760 tested, 44% active | AID 1517, 2009;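 active = percent inhibition of p97 ATPase above a set limit, the primary screen's mean plus 3 SD, cut at about 15% in these data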;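 also: 0% = DMSO wells and 100% = wells lacking p97 protein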
The depositor's hits bear a star; x = not tested or not shown. The list is not random: actives were taken first. Their share in the collection is about 2.2%.

SMILES | Arbovirus inh | RBBP9 inh | Redox H2O2 prof | PKD1 inh | p97 ATPase inh | Wee1 stabilizer | DTT redox conf | others
Nc1cc2nsnc2cc1Br | -1 | -4 | 362* | 18 | 43* | -2 | >50
CCCCn1c(NS(=O)(=O)c2ccc(C)cc2)c(S(=O)(=O)c2ccccc2)c2nc3ccccc3nc21 | -9 | 0 | 97* | 2 | 24* | 0 | >50 | p97 inh conf=39*
C=CCn1c(Cc2ccc(OC)cc2)nnc1SCC(=O)NCCc1ccccc1 | 0 | -7 | 109* | 3 | 1 | 0 | >50
CC(=O)Nc1ccc(OCC(O)Cn2nc(C)c(Br)c2C)cc1 (stereo unspecified) | 5 | -11 | -1 | -9 | -1 | -2 | x
Clc1cccc(N/N=C/c2ccc(N3CCOCC3)s2)c1 | -32 | 3 | 0 | 0 | -5 | -1 | x
Nc1[nH]c(N=NC(=O)c2ccc(Cl)cc2)c2ccccc12 | -11 | -8 | 0 | -5 | 5 | -1 | x
Cc1ccc(S(=O)(=O)/N=C2/C=C(Sc3ncn[nH]3)C(=O)c3ccccc32)cc1 | -44 | 1 | 120* | -10 | 23* | -4 | 12*
CNC(=O)c1cc2c(s1)CCCCCC2 | 1 | -6 | 0 | -6 | 4 | 1 | x
Nc1ccc(-c2nc3cc([N+](=O)[O-])ccc3o2)cc1 | x | -5 | x | x | -4 | 2 | x
Cc1ccc(C)c(S(=O)(=O)Nc2cc(SCC(=O)O)c(O)c3ccccc23)c1 | -28 | -1 | 101* | 2 | 6 | 7 | >50
COc1cccc(NC(=O)C(OC(=O)c2ccc([N+](=O)[O-])o2)c2ccccc2)c1 (stereo unspecified) | -1 | -6 | 92* | 3 | 2 | -3 | >50
O=C(NCCOC(=O)c1ccc(C(=O)OCCNC(=O)c2cccnc2)s1)c1cccnc1 | 4 | 7 | 0 | 105* | 3 | -1 | x | FP interf 140K=-25
Cc1ccc(OCC(=O)c2c[nH]c3ccccc23)c([N+](=O)[O-])n1 | 9 | -9 | -3 | -4 | 4 | 0 | x
O=C(COC(=O)c1ccccc1OCc1ccccc1Cl)NC1CC1 | 5 | 2 | 88* | 0 | -3 | 0 | >50
COc1ccccc1/C=C1\SC(=S)N(CCC(=O)NC2=NCCS2)C1=O | 0 | -1 | 0 | 52* | -1 | 1 | x | FP interf 140K=-22
Cc1cc(C(=O)Nc2ccc3[nH]ccc3c2)no1 | x | -5 | x | x | 5 | 0 | x
Cc1noc(C)c1COc1ccc(C(=O)NCc2ccccn2)cc1 | 4 | -5 | -1 | 10 | 2 | 1 | x
Cc1ccc(C(=O)Cn2c(NCCO)nc3ccccc32)cc1 | 5 | 1 | 2 | 53* | 7 | 2 | x | FP interf 140K=3
CCN(CC)c1ccc(NC(=O)COc2ccccc2C#N)cc1S(=O)(=O)Nc1ccc(OC)cc1 | 2 | -20 | 0 | 58* | 5 | -2 | x | FP interf 140K=-11
CCOC(=O)c1c2c(n(C)c1COC)C(=O)C(=O)c1ccc(Br)cc1-2 | x | -6 | 343* | 1 | 5 | 1 | >50
Cc1ccnc(NC(=O)c2ccccc2NC(=O)C(C)(C)C)c1 | -18 | 1 | 0 | 1 | -7 | -1 | x
O=C(Nc1ccc(Cl)cc1)OCc1cn(-c2ccc(Cl)cc2)nn1 | -10 | -4 | 1 | 108* | 0 | -1 | x | FP interf 140K=-14
O=C1C(Nc2ccccc2)=C/C(=N/S(=O)(=O)c2cccs2)c2ccccc21 | -45 | 4 | 102* | -8 | 6 | 1 | >50
CCN(CC)CCCN1C(=O)CSC1c1ccc([N+](=O)[O-])cc1 (stereo unspecified) | 3 | -12 | 0 | 0 | -1 | 0 | x
CC(C)NC(=O)c1ccc(-n2c(=S)[nH]c3ccccc3c2=O)cc1 | -3 | -2 | 0 | -5 | 3 | -1 | x
SMILES | Arbovirus inh | RBBP9 inh | Redox H2O2 prof | PKD1 inh | p97 ATPase inh | Wee1 stabilizer | DTT redox conf | others
COc1cccc2c1C(CO)N1C(C#N)C3CC(C(=O)O)C(C1C2)N3C (stereo unspecified) | x | -7 | x | x | 3 | -1 | x
CCn1cc(C(=O)OCC(=O)N(C)C2CCS(=O)(=O)C2)c(=O)c2ccc(C)nc21 (stereo unspecified) | 1 | 2 | 0 | 13 | 0 | 3 | x
CN(C)c1ccc(/C=C2\SC(=S)N(Nc3ncc(C(F)(F)F)cc3Cl)C2=O)cc1 | -9 | -11 | -3 | 69* | -1 | 4 | x | FP interf 140K=-9
CC(C)c1ccc(S(=O)(=O)/N=C2/C=C(Sc3ncn[nH]3)C(=O)c3ccccc32)cc1 | -37 | 6 | 93* | -7 | 22* | -4 | 13*
N#Cc1c(C(F)(F)F)cc(-c2ccccc2)[nH]c1=O | 22 | -4 | 2 | 4 | -2 | -1 | x
O=C1C=C(N(CCO)Cc2ccccc2)c2ccccc2C1=O | -38 | -7 | 129* | -4 | 10 | 1 | 3.1*
CC(C)/C=N/NC(=O)c1ccc(Cl)cc1 | 0 | -2 | 0 | 1 | -2 | 5 | x
COc1ccc(/C=C/C(=O)Nc2cc(F)ccc2C)cc1S(=O)(=O)N1CCOCC1 | 8 | -7 | 0 | -4 | -1 | -1 | x
Cc1ccc(S(=O)(=O)/N=C2/C=C(Sc3ncn[nH]3)C(=O)c3ccccc32)c(C)c1 | -32 | 3 | 83* | 16 | 8 | -3 | 13*
Cc1ccc(S(=O)(=O)N(C)C)cc1-n1c(SCC(=O)Nc2ccc(F)c(F)c2F)nc2ccccc2c1=O | -2 | -9 | -1 | 0 | 1 | 1 | x
Cc1ccc(-c2csc(NC(=O)C3=NN(C4CCS(=O)(=O)C4)C(=O)CC3)n2)cc1 (stereo unspecified) | x | -7 | x | x | -3 | 0 | x
O=P(O)(CN1CCCCC1)C1CCCCC1O (stereo unspecified) | 7 | x | x | x | x | x | x
O=C1c2[nH]nc(-c3ccccc3O)c2C(c2cccc(Cl)c2)N1CC1CCCO1 (stereo unspecified) | 25 | -4 | 0 | -6 | 4 | -1 | x
NC(=O)C1CCN(C2=C(Cl)C(=O)c3ccccc3C2=O)CC1 | -10 | -1 | 356* | -3 | 3 | 0 | >50
O=C(COC(=O)c1ccc([N+](=O)[O-])s1)Nc1ncc(C(F)(F)F)cc1Cl | 1 | -2 | 86* | 3 | 3 | 1 | >50

Screening data as filed in PubChem BioAssay.
